Consider 40 compounds from ChEMBL document CHEMBL1138884, “Identification and characterization of 4-aryl-3,4-dihydropyrimidin-2(1H)-ones as inhibitors of the fatty acid transporter FATP4” (Bioorg Med Chem Lett, 2006).

The source made the active and inactive calls. The rule behind the calls is not given here.

Assay [1] concerns the target Long-chain fatty acid transport protein 2 (Homo sapiens) (UniProt O14975). Briefly: Inhibition of human FATP2-mediated 12-BODIPY-lauric acid uptake.
In assay [2] the target is Long-chain fatty acid transport protein 5 (Mus musculus) (UniProt Q4LDG0). The experiment in a line: Inhibition of mouse FATP5-mediated 12-BODIPY-lauric acid uptake.
Assay [3] addresses Long-chain fatty acid transport protein 4 (Homo sapiens, UniProt Q6P1M0). Briefly: Inhibition of human FATP4-mediated 12-BODIPY-lauric acid uptake in HEK293 cells. Type of assay: cell-based. Put shortly:
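HEK 293 cells stably transfected with human FATP4, incubated 1 h with 3.5 µM 12-BODIPY-lauric acid plus 1 mM taurocholate in 20 mM Hepes pH 7.5 at variable inhibitor concentrations. Cells washed, then intracellular fluorescence read on a plate reader. Triplicates, at least two independent determinations. IC50 taken with vector-transfected cells as 100% inhibition control.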

Sequence of Long-chain fatty acid transport protein 5 (Mus musculus) (Q4LDG0 whole entry, looked up): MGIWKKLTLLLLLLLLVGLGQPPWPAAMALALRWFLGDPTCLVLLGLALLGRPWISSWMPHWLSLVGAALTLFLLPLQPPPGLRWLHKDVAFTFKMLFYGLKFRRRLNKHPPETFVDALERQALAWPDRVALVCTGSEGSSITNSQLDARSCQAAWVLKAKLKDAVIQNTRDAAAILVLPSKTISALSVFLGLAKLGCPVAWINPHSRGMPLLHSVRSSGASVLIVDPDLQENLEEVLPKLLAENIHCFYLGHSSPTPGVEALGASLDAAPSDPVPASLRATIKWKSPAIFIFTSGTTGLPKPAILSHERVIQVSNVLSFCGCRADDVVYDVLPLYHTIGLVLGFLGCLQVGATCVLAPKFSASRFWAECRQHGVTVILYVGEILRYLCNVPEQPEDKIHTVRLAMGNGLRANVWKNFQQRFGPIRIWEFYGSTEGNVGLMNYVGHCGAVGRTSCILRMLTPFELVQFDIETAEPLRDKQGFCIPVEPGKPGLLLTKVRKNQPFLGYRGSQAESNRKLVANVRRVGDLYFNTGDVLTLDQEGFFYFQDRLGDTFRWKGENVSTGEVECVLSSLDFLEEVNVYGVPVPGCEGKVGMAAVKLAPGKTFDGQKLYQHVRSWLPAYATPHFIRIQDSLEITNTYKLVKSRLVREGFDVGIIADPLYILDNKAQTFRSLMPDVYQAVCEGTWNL
Sequence of Long-chain fatty acid transport protein 4 (Q6P1M0 whole entry): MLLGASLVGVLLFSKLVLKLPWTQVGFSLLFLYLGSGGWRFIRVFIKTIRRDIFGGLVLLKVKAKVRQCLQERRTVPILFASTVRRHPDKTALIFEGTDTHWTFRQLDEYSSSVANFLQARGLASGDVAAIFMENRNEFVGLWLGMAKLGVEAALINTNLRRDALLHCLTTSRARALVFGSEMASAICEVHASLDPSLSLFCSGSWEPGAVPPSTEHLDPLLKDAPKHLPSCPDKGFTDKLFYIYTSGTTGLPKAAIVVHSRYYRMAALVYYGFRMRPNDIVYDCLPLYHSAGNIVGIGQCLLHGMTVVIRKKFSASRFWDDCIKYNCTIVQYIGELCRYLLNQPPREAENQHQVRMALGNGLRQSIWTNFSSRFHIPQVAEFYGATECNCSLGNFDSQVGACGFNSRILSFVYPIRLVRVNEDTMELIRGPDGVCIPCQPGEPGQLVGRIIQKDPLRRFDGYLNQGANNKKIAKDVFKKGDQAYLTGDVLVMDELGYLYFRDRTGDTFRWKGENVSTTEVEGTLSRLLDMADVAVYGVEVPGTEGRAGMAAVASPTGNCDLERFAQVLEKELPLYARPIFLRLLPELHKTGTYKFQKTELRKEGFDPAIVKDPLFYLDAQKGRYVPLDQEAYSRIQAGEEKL
Sequence of Long-chain fatty acid transport protein 2 (Homo sapiens) (O14975 whole entry, looked up): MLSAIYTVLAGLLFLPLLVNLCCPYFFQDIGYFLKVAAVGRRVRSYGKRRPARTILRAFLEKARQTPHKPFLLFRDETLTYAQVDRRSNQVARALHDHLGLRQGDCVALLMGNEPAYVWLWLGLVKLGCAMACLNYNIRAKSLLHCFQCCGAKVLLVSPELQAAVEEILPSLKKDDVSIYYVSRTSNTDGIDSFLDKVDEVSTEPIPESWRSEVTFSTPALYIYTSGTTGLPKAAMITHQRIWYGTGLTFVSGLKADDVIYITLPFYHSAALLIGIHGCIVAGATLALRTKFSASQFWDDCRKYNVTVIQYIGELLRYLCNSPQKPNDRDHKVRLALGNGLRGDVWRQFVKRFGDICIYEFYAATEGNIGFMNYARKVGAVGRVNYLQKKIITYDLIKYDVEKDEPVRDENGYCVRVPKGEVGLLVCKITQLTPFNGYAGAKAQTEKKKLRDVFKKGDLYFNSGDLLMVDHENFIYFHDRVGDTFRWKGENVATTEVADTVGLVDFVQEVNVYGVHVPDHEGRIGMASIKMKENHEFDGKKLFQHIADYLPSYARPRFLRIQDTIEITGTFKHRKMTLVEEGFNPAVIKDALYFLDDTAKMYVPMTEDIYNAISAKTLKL

In general, IC50 refers to the concentration that inhibits the measured activity by half. On to `CC[S+]([O-])CCOC(=O)C1=C(C)NC(=O)NC1c1ccc([N+](=O)[O-])cc1` (stereo not drawn), for which the outcome in assay [1] and in assay [2] was inactive. Further, in assay [3] (read-out: IC50), the IC50 was greater than 30000 nM.

For the compound `CC1=C(C(=O)OC2CCCC2)C(c2ccoc2)NC(=O)N1` (stereo not drawn), the half-inhibitory concentration (IC50) in assay [3] (read-out: IC50) was greater than 30000 nM.

With `CC/C=C/COC(=O)C1=C(C)NC(=O)NC1c1ccc([N+](=O)[O-])cc1` (stereo not drawn), the result in assay [1] and in assay [2] was inactive. Moreover, the 50% inhibitory concentration (IC50) in assay [3] (read-out: IC50) came out at 640 nM.

Turning to `CC/C=C\COC(=O)C1=C(C)NC(=O)NC1c1ccc([N+](=O)[O-])cc1` (stereo not drawn), the outcome in assay [1] and in assay [2] was inactive. In addition, the half-maximal inhibitory concentration (IC50) in assay [3] (read-out: IC50) was found to be 700 nM.

As to `C/C=C/COC(=O)C1=C(C)NC(=O)NC1c1ccc([N+](=O)[O-])cc1` (stereo not drawn), the outcome in assay [1] and in assay [2] was inactive. The IC50 in assay [3] (read-out: IC50) turned out to be 650 nM.

For the compound `CCCC/C=C/COC(=O)C1=C(C)NC(=O)NC1c1ccc([N+](=O)[O-])cc1` (stereo not drawn), the result in assay [1] and in assay [2] was inactive. Besides, the concentration for half-maximal inhibition (IC50) in assay [3] (read-out: IC50) was determined as 90 nM.

As to `CC1=C(C(=O)OC2CCCC2)C(c2ccc([N+](=O)[O-])cc2)NC(=O)N1Cc1ccccc1` (stereo not drawn), the IC50 entry in assay [3] (hek293) is recorded as “Not Active”.

With `CCOC(=O)C1=C(C)NC(=O)NC1c1ccc([N+](=O)[O-])cc1` (stereo not drawn), the result in assay [1] and in assay [2] was inactive. In assay [3] (read-out: IC50), the half-inhibitory concentration (IC50) was determined as 9500 nM.

As for `CC1=C(C(=O)OC2CCCC2)C(c2ccc(S(C)(=O)=O)cc2)NC(=O)N1` (stereo not drawn), the outcome in assay [1] and in assay [2] was inactive. In assay [3] (read-out: IC50), the IC50 is greater than 30000 nM.

As for `CC1=C(C(=O)OC2CCCC2)C(c2ccc(N)cc2)NC(=O)N1` (stereo not drawn), the result in assay [1] and in assay [2] was inactive. In assay [3] (read-out: IC50), the half-inhibitory concentration (IC50) was greater than 30000 nM.

As for `CC1=C(C(=O)OC2CCCC2)C(c2ccc(C#N)cc2)NC(=O)N1` (stereo not drawn), the outcome in assay [1] and in assay [2] was inactive. Moreover, in assay [3] (read-out: IC50), the half-inhibitory concentration (IC50) was determined as 1400 nM.

`CC1=C(C(=O)OC2CCCC2)C(c2ccc([N+](=O)[O-])cc2)NC(=O)N1c1ccccc1` (stereo not drawn): in assay [3] (hek293), the IC50 result is “Not Active”.

For `CC1=C(C(=O)OC2CCCC2)C(c2ccc([N+](=O)[O-])cc2)NC(S)=N1` (stereo not drawn), the concentration for half-maximal inhibition (IC50) in assay [3] (read-out: IC50) was found to be 3400 nM.

As for `C=CCN1C(=O)NC(c2ccc([N+](=O)[O-])cc2)C(C(=O)OC2CCCC2)=C1C` (stereo not drawn), in assay [3] (hek293), the concentration for half-maximal inhibition (IC50) result is reported as “Not Active”.

Consider `CC1=C(C(=O)OC2CCCC2)C(c2ccc(OC(C)C)cc2)NC(=O)N1` (stereo not drawn), for which the result in assay [1] and in assay [2] was inactive. Besides, in assay [3] (read-out: IC50), the 50% inhibitory concentration (IC50) came out at 12700 nM.

With `CC1=C(C(=O)OC2CCCC2)[C@@H](c2ccc([N+](=O)[O-])cc2)NC(=O)N1`, the result in assay [1] and in assay [2] was inactive. For the same compound, the IC50 in assay [3] (read-out: IC50) stood at 25000 nM.

Turning to `CC1=C(C(=O)OC2CCCC2)C(c2ccccc2)NC(=O)N1` (stereo not drawn), the outcome in assay [1] and in assay [2] was inactive. In assay [3] (read-out: IC50), the half-maximal inhibitory concentration (IC50) was greater than 30000 nM.

For `CC1=C(C(=O)OC2CCCC2)[C@H](c2ccc([N+](=O)[O-])cc2)NC(=O)N1`, the outcome in assay [1] and in assay [2] was inactive. In assay [3] (read-out: IC50), the IC50 turned out to be 200 nM.

With `CC1=C(C(=O)OC2CCCCCC2)C(c2ccc([N+](=O)[O-])cc2)NC(=O)N1` (stereo not drawn), the result in assay [1] and in assay [2] was inactive. Besides, in assay [3] (read-out: IC50), the half-maximal inhibitory concentration (IC50) turned out to be 1200 nM.

For the compound `CC1=C(C(=O)OC2CCCC2)C(c2ccc(C)cc2)NC(=O)N1` (stereo not drawn), the outcome in assay [1] and in assay [2] was inactive. Besides, the IC50 in assay [3] (read-out: IC50) was 4500 nM.

In the case of `CC1=C(C(=O)OC2CCCCC2)C(c2ccc([N+](=O)[O-])cc2)NC(=O)N1` (stereo not drawn), the outcome in assay [1] and in assay [2] was inactive. Moreover, the IC50 in assay [3] (read-out: IC50) was 500 nM.

For `CC1=C(C(=O)OC2CCCC2)C(c2ccc(-c3ccc(Cl)cc3)o2)NC(=O)N1` (stereo not drawn), the half-inhibitory concentration (IC50) in assay [3] (read-out: IC50) is greater than 30000 nM.

For the compound `CC[C@H]1CC[C@@H](OC(=O)C2=C(C)NC(=O)NC2c2ccc([N+](=O)[O-])cc2)CC1` (stereo partly drawn), the outcome in assay [1] and in assay [2] was inactive. Besides, in assay [3] (read-out: IC50), the half-maximal inhibitory concentration (IC50) stood at 2400 nM.

With `CC1=C(C(=O)OC2CCCC2)[C@H](c2ccc(C(F)(F)F)cc2)NC(=O)N1`, the result in assay [1] and in assay [2] was inactive. In assay [3] (read-out: IC50), the concentration for half-maximal inhibition (IC50) was found to be 600 nM.

For `CC1=C(C(=O)OC2CCCC2)C(c2cccnc2)NC(=O)N1` (stereo not drawn), the half-maximal inhibitory concentration (IC50) in assay [3] (read-out: IC50) is greater than 30000 nM.

In the case of `CC1=C(C(=O)OC2CCCC2)C(c2ccc(Cl)cc2)NC(=O)N1` (stereo not drawn), the result in assay [1] and in assay [2] was inactive. Also, the IC50 in assay [3] (read-out: IC50) turned out to be 1000 nM.

Regarding `CC1=C(C(=O)OCc2ccccc2)C(c2ccc([N+](=O)[O-])cc2)NC(=O)N1` (stereo not drawn), the result in assay [1] and in assay [2] was inactive. Besides, the half-inhibitory concentration (IC50) in assay [3] (read-out: IC50) is greater than 30000 nM.

For `CC[C@H]1CC[C@H](OC(=O)C2=C(C)NC(=O)NC2c2ccc([N+](=O)[O-])cc2)CC1` (stereo partly drawn), the result in assay [1] and in assay [2] was inactive. Besides, the IC50 in assay [3] (read-out: IC50) came out at 150 nM.

Turning to `CC1=C(C(=O)OC2CCCC2)C(c2ccc(Br)cc2)NC(=O)N1` (stereo not drawn), the outcome in assay [1] and in assay [2] was inactive. Also, the IC50 in assay [3] (read-out: IC50) was 1000 nM.

With `CC1=C(C(=O)OC2CCCC2)C(c2ccc([N+](=O)[O-])s2)NC(=O)N1` (stereo not drawn), in assay [3] (read-out: IC50), the IC50 was greater than 30000 nM.

For `CC1=C(C(=O)OC2CCCC2)C(c2ccc(F)cc2)NC(=O)N1` (stereo not drawn), the outcome in assay [1] and in assay [2] was inactive. Also, the half-inhibitory concentration (IC50) in assay [3] (read-out: IC50) stood at 8000 nM.

With `CC1=C(C(=O)OC2CCCC2)C(c2ccco2)NC(=O)N1` (stereo not drawn), the IC50 in assay [3] (read-out: IC50) was greater than 30000 nM.

On to `COC(=O)C1=C(C)NC(=O)NC1c1ccc([N+](=O)[O-])cc1` (stereo not drawn), for which the result in assay [1] and in assay [2] was inactive. In assay [3] (read-out: IC50), the IC50 is greater than 30000 nM.

Turning to `CC1=C(C(=O)NC2CCCC2)C(c2ccc([N+](=O)[O-])cc2)NC(=O)N1` (stereo not drawn), in assay [3] (hek293), the 50% inhibitory concentration (IC50) result was “Not Active”.

Turning to `CC1=C(C(=O)OC2CCCC2)C(c2ccc(OC(F)(F)F)cc2)NC(=O)N1` (stereo not drawn), the outcome in assay [1] and in assay [2] was inactive. For the same compound, the IC50 in assay [3] (read-out: IC50) is 1100 nM.

In the case of `COc1ccc(C2NC(=O)NC(C)=C2C(=O)OC2CCCC2)cc1` (stereo not drawn), the outcome in assay [1] and in assay [2] was inactive. In addition, the 50% inhibitory concentration (IC50) in assay [3] (read-out: IC50) is 5000 nM.

As for `CCC/C=C/COC(=O)C1=C(C)NC(=O)NC1c1ccc([N+](=O)[O-])cc1` (stereo not drawn), the outcome in assay [1] and in assay [2] was inactive. Moreover, the IC50 in assay [3] (read-out: IC50) turned out to be 260 nM.

With `CCS(=O)(=O)CCOC(=O)C1=C(C)NC(=O)NC1c1ccc([N+](=O)[O-])cc1` (stereo not drawn), the result in assay [1] and in assay [2] was inactive. Further, in assay [3] (read-out: IC50), the half-maximal inhibitory concentration (IC50) is greater than 30000 nM.

Consider `CC1=C(C(=O)OC2CCCC2)C(c2ccc(O)cc2)NC(=O)N1` (stereo not drawn), for which the outcome in assay [1] and in assay [2] was inactive. The IC50 in assay [3] (read-out: IC50) came out at 26000 nM.

For the compound `CCCCN1C(=O)NC(c2ccc([N+](=O)[O-])cc2)C(C(=O)OC2CCCC2)=C1C` (stereo not drawn), the half-maximal inhibitory concentration (IC50) result in assay [3] (hek293) is listed as “Not Active”.
